Screening data as filed in PubChem.
Sampled rows, rich in hits. Any-hit rate of the full collection: about 3.9%.
697 NFkB inh: lowers PMA/ionomycin-induced NF-kB signal in 697 B cells | inhibition, % at 4 µM | AID 435022 | hit rate 0.33% among 330,000 | 697 B-cell NF-kB luciferase reporter, 16 h; in the data active = inhibition above about 35%
CHOP inhibitor: blocks CHOP induction under ER stress. CHO-K1 CHOP-promoter luciferase, tunicamycin-induced, 15-18 h. inhibition, % at 10 µM. hit rate 3.8% among 220,000. AID 2732;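 active = compounds that reduced the stress-induced luciferase reporter signal by more than about 70% of percent inhibition, limit read from the data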
Gli-Sufu block: blocks Gli-Sufu signaling in a luciferase reporter. Sufu-KO-LIGHT fibroblasts, Gli luciferase reporter luminescence. inhibition, % at 5 µM. hit rate 0.74% among 340,000. AID 588413;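 active = inhibition above about 55%, limit read from the data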
XBP1 UPR activ: adaptive UPR (XBP1) activation. CHO-XBP1 luciferase reporter, IRE1-XBP1 UPR activation, luminescence; percent of tunicamycin response, DMSO as zero. hit rate 0.33% among 330,000. activation, % at 20 µM;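 active = versus positive control, 20 µM dose yields 30% or more activation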
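Assay system: IRE1-XBP1 luciferase reporter CHO line. Input: 1000 cells/well. Buffer or medium: F12 with 10% serum. Doses: 20 µM, 1% DMSO. Times: overnight seeding at 37 °C, 6 h compound treatment at 37 °C. Technique: Steady-Glo luciferase glow luminescence, 10 min after reagent addition.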
UPR CHOP act: activators of apoptotic arm of unfolded protein response (CHOP). CHO-CHOP luciferase reporter, UPR activation, luminescence; percent of tunicamycin response over DMSO baseline. activation, % at 10 µM. hit rate 0.34% among 330,000. AID 449763;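 active = at 10 µM dose, activation of 40% or more, normalized to positive control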
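System: CHO-CHOP luciferase reporter cell line; amount: 500 cells/well; buffer or medium: F12 medium containing 10% fetal bovine serum; incubation: 6 h compound exposure at 37 °C after overnight seeding; measured by: luciferase luminescence after 10 min with Steady-Glo reagent; evaluation: % reporter activation, DMSO baseline versus tunicamycin full activation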
Jurkat NFkB inh: inhibitors of the PMA/ionomycin-induced NF-kB reporter in Jurkat cells | inhibition, % at 4 µM | PMA/ionomycin-induced NF-kB luciferase reporter, luminescence | hit rate 0.53% among 330,000 | AID 435003; in the data active = inhibition above about 50%
Hits are given with their value.

For Cc1ccc(CC(=O)Nc2ccccc2-c2ccccc2)cc1C the results were 697 NFkB inh inactive, CHOP inhibitor 89.5, Gli-Sufu block inactive, XBP1 UPR activ inactive, UPR CHOP act inactive and Jurkat NFkB inh inactive.
`CCCCn1c(N)c(N(CC(C)C)C(=O)c2c(CC)noc2C)c(=O)[nH]c1=O` gave 697 NFkB inh inactive, Gli-Sufu block inactive, XBP1 UPR activ inactive, UPR CHOP act inactive and Jurkat NFkB inh inactive.
For Oc1ccc(CCNc2ncnc3ccc(Cl)cc23)cc1 the results were 697 NFkB inh inactive, Gli-Sufu block 61.0, XBP1 UPR activ inactive, UPR CHOP act inactive and Jurkat NFkB inh inactive.
Screening CC(=O)Nc1ccc(NC(=O)C(NS(=O)(=O)c2cccc3nsnc23)C(C)C)cc1 (configuration not stated) returned 697 NFkB inh inactive, Gli-Sufu block inactive, XBP1 UPR activ inactive, UPR CHOP act inactive and Jurkat NFkB inh inactive.
`CC(C)c1ccc(/C=N/NC(=O)CN(c2cccc(Cl)c2Cl)S(C)(=O)=O)cc1` gave 697 NFkB inh inactive, CHOP inhibitor 86, Gli-Sufu block inactive, XBP1 UPR activ inactive, UPR CHOP act inactive and Jurkat NFkB inh inactive.
`CCNC(=S)Nc1ccc(OCc2nc3ccccc3s2)cc1` gave 697 NFkB inh inactive, Gli-Sufu block inactive, XBP1 UPR activ inactive, UPR CHOP act inactive and Jurkat NFkB inh inactive.
CCOc1cc(/C=C2\C(=O)N(c3nc(-c4ccc(Br)cc4)cs3)N=C2c2ccccc2)ccc1O was read as 697 NFkB inh inactive, CHOP inhibitor inactive, Gli-Sufu block inactive, XBP1 UPR activ 99, UPR CHOP act 642 and Jurkat NFkB inh inactive.
Screening Cn1c(=O)c(C(=O)CN2CCCc3ccccc32)c(N)n(Cc2ccccc2)c1=O returned 697 NFkB inh inactive, CHOP inhibitor 77, Gli-Sufu block inactive, XBP1 UPR activ inactive, UPR CHOP act inactive and Jurkat NFkB inh inactive.
Screening CCC(C)NC(=O)COC(=O)Cc1sc(N)nc1-c1ccc(C)cc1 (configuration not stated) returned 697 NFkB inh inactive, CHOP inhibitor inactive, Gli-Sufu block inactive, XBP1 UPR activ inactive, UPR CHOP act inactive and Jurkat NFkB inh inactive.
Screening Cc1ccc(C(=O)NCCNC(=O)c2ccc(F)cc2)cn1 returned 697 NFkB inh inactive, Gli-Sufu block inactive, XBP1 UPR activ inactive, UPR CHOP act inactive and Jurkat NFkB inh inactive.
`CCOC(=O)Cn1c2c(c(=N)c3c1CCC3)CCC2` gave 697 NFkB inh inactive, CHOP inhibitor inactive, Gli-Sufu block inactive, XBP1 UPR activ inactive, UPR CHOP act inactive and Jurkat NFkB inh inactive.
`Cc1ccc(C2=NOC(=O)/C2=C\C=C\c2ccccc2)cc1` gave CHOP inhibitor 90 and Gli-Sufu block inactive.
Screening COC(=O)c1ccc2c(=O)n(Cc3ccc(C(=O)NC4CCCC4)cc3)c(=S)[nH]c2c1 returned 697 NFkB inh inactive, CHOP inhibitor 85, Gli-Sufu block inactive, XBP1 UPR activ inactive, UPR CHOP act inactive and Jurkat NFkB inh inactive.
For COc1cc2c(cc1OC)C(c1cccc(Br)c1)CC(=O)N2 (configuration not stated) the results were 697 NFkB inh inactive, Gli-Sufu block inactive, XBP1 UPR activ inactive, UPR CHOP act inactive and Jurkat NFkB inh inactive.
`COc1cc2ccccc2cc1C(=O)Nc1ccc(Cl)cn1` gave 697 NFkB inh inactive, Gli-Sufu block inactive, XBP1 UPR activ inactive, UPR CHOP act inactive and Jurkat NFkB inh inactive.
For CC(C)(C)c1ccc(Cn2c(=N)n(CC(O)c3ccco3)c3ccccc32)cc1 (configuration not stated) the results were 697 NFkB inh inactive, CHOP inhibitor 76.0, Gli-Sufu block 64.8, XBP1 UPR activ inactive, UPR CHOP act inactive and Jurkat NFkB inh inactive.
For COc1ccc(C(=O)Oc2cccc(Nc3ncnc4ccccc34)c2)cc1OC the results were 697 NFkB inh inactive, CHOP inhibitor inactive, Gli-Sufu block inactive, XBP1 UPR activ inactive, UPR CHOP act inactive and Jurkat NFkB inh inactive.
CCOC(=O)C(=N/O)/C(C)=N/NC(=O)C(=O)Nc1ccc(Cl)cc1 was read as 697 NFkB inh inactive, CHOP inhibitor 73, Gli-Sufu block inactive, XBP1 UPR activ inactive, UPR CHOP act inactive and Jurkat NFkB inh inactive.
Screening Cn1c(C(=O)N2CCN(c3nc4ccccc4s3)CC2)cc2sccc21 returned 697 NFkB inh inactive, CHOP inhibitor inactive, Gli-Sufu block inactive, XBP1 UPR activ inactive, UPR CHOP act inactive and Jurkat NFkB inh inactive.
